This is a sample that favours compounds with a hit; in the whole collection about 2.2% have one here.
PvdQ inh = P. aeruginosa PvdQ acylase inhibition; purified PvdQ acylase, fluorescence plate reader; inhibition, % at 10 µM; actives 0.063% (n = 340,000); AID 488965; in the data active means inhibition above about 30%, passing the limit was not always enough;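 further: 0% = vehicle neutral wells and 100% = reference inhibitor wells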
IMP-1 inhibitor = inhibitors of Pseudomonas aeruginosa IMP-1 metallo-beta-lactamase; actives 0.45% (n = 290,000); purified IMP-1, nitrocefin hydrolysis, epi-absorbance fluorescence; AID 1556; inhibition, % at 5.6 µM;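 active means inhibition above the mean plus 3 SD of all compounds in the same screening run, cut at about 4.5% in these data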;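 further: 0% = IMP-1 with DMSO and 100% = DMSO wells lacking enzyme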
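System: purified IMP-1 / Input: IMP-1 dispensed at 0.2 nM / Medium: 50 mM HEPES pH 7.1, 50 µM ZnSO4, 0.05% Brij 35 / Timing: 15 min enzyme–compound preincubation, then 25 min nitrocefin reaction, 25 °C / Technique: plate fluorescence quenching by hydrolysis product, ex 480/em 530 nm / Repeats: singlicate testing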
VIM-2 inhibitor = inhibitors of Pseudomonas aeruginosa VIM-2 metallo-beta-lactamase. AID 1527. purified VIM-2, nitrocefin hydrolysis, epi-absorbance fluorescence. actives 0.89% (n = 290,000). inhibition, % at 5.6 µM;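 active means inhibition above the mean of all tested compounds plus 3 SD, cutoff set per screening run, cut at about 7.5% in these data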;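 further: red hydrolysis product quenches plate fluorescence so inhibitors raise well fluorescence; 0% = enzyme with DMSO and 100% = DMSO without enzyme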
PHOSPHO1 inh = blocks human PHOSPHO1 phosphatase activity; Q8TCT1; recombinant PHOSPHO1, absorbance phosphatase assay; inhibition, % at 13.3 µM; actives 1.1% (n = 290,000); AID 1565; in the data active means inhibition above about 60%
Target sequence (Q8TCT1 whole entry, looked up): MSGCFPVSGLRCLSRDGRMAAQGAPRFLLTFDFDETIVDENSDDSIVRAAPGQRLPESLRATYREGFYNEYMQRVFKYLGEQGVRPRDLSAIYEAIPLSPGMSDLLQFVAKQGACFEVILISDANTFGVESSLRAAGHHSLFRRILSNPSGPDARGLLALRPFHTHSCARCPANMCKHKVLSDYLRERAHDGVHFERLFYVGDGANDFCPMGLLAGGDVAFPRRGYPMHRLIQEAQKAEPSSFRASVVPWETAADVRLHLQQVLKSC
CR mimetic SO = lowers age-related superoxide in aged yeast cells | superoxide response (% of plate mean), % at 10 µM | S. cerevisiae aged cells, superoxide DHE fluorescence; hits give low values | actives 0.18% (n = 330,000) | AID 2690;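 active means superoxide response under a set limit, about three screen SD below normal, cut at about 65% in these data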;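 further: yeast aged for seven days with compound at 30 °C before DHE staining; 100% = average MFI of all compound-treated wells on the plate with controls excluded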
Numbers without * were called inactive; . = no result shown; ! = not active in a repeat.

SMILES	PvdQ inh	IMP-1 inhibitor	VIM-2 inhibitor	PHOSPHO1 inh	CR mimetic SO
CN(C)CCCN1C(=O)c2oc3ccc(Cl)cc3c(=O)c2C1c1cccnc1 (stereo not drawn)	-9.9	6.4*	1.5	-0.6	105.7
CCc1ccccc1NC(=O)NC1CCCCCCC1	-13.5	-1.0	-1.9	22.6	101.0
Cc1ccc2c(c1)C1CN(C)CCC1N2CC(=O)N(C)c1ccccc1 (stereo not drawn)	-17.2	-2.7	-0.1	83.4*	110.7
O=C(c1ccccc1)c1ccc(O)cc1O	0.6	11.7*	7.0	-3.9	112.5
CC(=O)NCc1ccc(S(=O)(=O)NC(C(=O)O)C(C)C)cc1 (stereo not drawn)	0.4	-1.4	-1.1	-20.9	82.0
c1ccc2[nH]c(SN3CCOCC3)nc2c1	.	-1.8	-3.7	102.2*	.
O=c1nc2ccc(Cl)cn2c2ccc(S(=O)(=O)N3CCOCC3)cc12	-19.8	-1.6	11.2*	23.0	100.9
COC(=O)CCCC1=CC2=C(c3ccccc3)C(=O)C(C)(OC(=O)C3CCCC3)C(=O)C2=CN1CCc1c[nH]c2ccccc12 (stereo not drawn)	-13.3	.	.	22.1	101.9
c1coc(-c2nnc3sc(C4CCCCC4)nn23)c1	-5.8	-2.0	-0.7	71.9*	104.1
CCc1ccc(CNC(=O)CCCn2c(=O)c3cccn3c3cccnc32)cc1	7.2	-3.6	-1.5	27.3	96.6
Cc1ccc(C(=O)Nc2ccccc2N2CCCCC2)o1	-15.0	-1.2	0.5	-5.4	101.3
COc1cccc(OCc2nnc(SCC(=O)NCc3ccco3)n2CCc2ccccc2)c1	-7.0	-1.8	-3.9	61.8*	100.0
O=C(C1CC(=O)N(c2ccc3c(c2)OCCO3)C1)N1CCCC(C(F)(F)F)C1 (stereo not drawn)	-11.4	.	.	.	103.8
CC(C)C(=O)Nc1nnc(CSCc2ccccc2F)s1	-13.9	-0.7	10.3*	21.6	93.6
Cc1ccc(C)c(C(=O)Cn2c(NCCO)nc3ccccc32)c1	-9.9	-0.7	-1.8	22.7	101.2
Cc1cccc(-n2ccnc2SCC(=O)Nc2ccc3c(c2)OCCO3)c1	-10.2	-2.1	-1.3	14.3	96.5
O=C(O)CCCCCCC1C(=O)NC(=O)N1CCC(O)C1CCCCC1 (stereo not drawn)	-6.3	-3.0	-2.7	3.5	89.6
CCOC(=O)c1c(-c2ccccc2)oc2ccc(OCC(O)CN(C)C)cc12 (stereo not drawn)	-10.2	-3.1	8.9*	40.5	103.5
N#CC1=C(SCc2ccccc2)NC2=C(C(=O)CCC2)C1c1ccc2c(c1)OCO2 (stereo not drawn)	-17.2	-5.0	-3.4	93.4*	102.2
O=C(CSc1nc2cc(S(=O)(=O)N3CCOCC3)ccc2o1)NC1CCCc2ccccc21 (stereo not drawn)	-6.8	-4.8	-2.1	75.7*	80.2
Cc1cccc(N2CCN(C(=O)c3cccc(S(=O)(=O)N4CCOCC4)c3)CC2)c1C	-8.6	.	.	.	.
Cc1ccc(Nc2nnc(SCC(=O)NCc3ccco3)s2)cc1	9.9	-2.8	-2.7	74.0*	.
CS(=O)(=O)N1CCC(C(=O)c2cccc(Cl)c2)CC1	17.8	-0.9	-1.6	-10.9	124.8
CNc1nc(-c2c[nH]c3ccccc23)cs1	11.2	-3.8	-4.6	99.8*	95.1
CCOC(=O)CCN(C(=O)Nc1ccccc1)C1CCCCC1	-12.5	.	.	.	.
SMILES	PvdQ inh	IMP-1 inhibitor	VIM-2 inhibitor	PHOSPHO1 inh	CR mimetic SO
Cc1nc2ccccc2c2oc(C(=O)N3CCN(C(=O)c4ccco4)CC3)cc12	1.8	-2.9	8.8*	18.2	96.3
Cc1ccc2c(c1)C1CN(C)CCC1N2C(=O)COc1ccc(N(C)C(=O)C(C)(C)C)cc1 (stereo not drawn)	4.4	-1.1	-2.4	23.3	99.8
O=C(CN1CCC(n2cnc3cc(F)ccc32)CC1)Nc1ccccc1Br	7.2	-2.0	9.8*	-3.9	86.8
Cc1c2cc(O)c(=O)cc-2oc2cc(O)c(O)cc12	-13.3	6.5*!	-0.8	29.8	68.8
c1ccc(COC2CCCN(Cc3nc(-c4cnccn4)no3)C2)nc1 (stereo not drawn)	-6.6	-2.8	-1.7	61.1*	91.2
CCCn1nc(NC(=O)CC(C)C)c2cc3ccccc3nc21	-5.9	-2.6	-0.6	68.9*	99.5
CCC(C)[C@H](NC(=O)[C@@H]1Cc2ccccc2CN1)C(=O)Nc1ccc2c(c1)OCO2 (stereo partly drawn)	6.0	-0.8	0.7	-6.1	97.3
CC(Oc1cc2oc(=O)c3c(c2cc1Cl)CCC3)C(=O)NCC1CCC(C(=O)O)CC1 (stereo not drawn)	-9.9	-0.9	6.8	-43.6	104.1
Cc1nnc(N2CCN(C)CC2)c2nn(-c3ccc(Cl)cc3)c(C)c12	.	-3.3	1.6	.	.
Cc1cc(=O)oc2cc(NC(=O)c3ccc(OC(F)F)cc3)ccc12	-14.1	8.7*	1.3	31.9	93.3
O=C(O)C1C(c2ccccc2)c2ccccc2C(O)C1CO (stereo not drawn)	-21.7	.	.	.	.
COc1ccc(-c2oc(=O)n(C)c2-c2ccc(OC)cc2)cc1	4.9	-0.4	0.1	60.8*	95.1
OCCC1CN(Cc2nc(-c3ccccc3)cs2)CCN1C1CCCC1 (stereo not drawn)	-10.4	-1.2	-2.2	64.2*	97.8
Cc1nc2nc(C)n(-c3ccccc3)c2s1	2.3	-6.6	-0.2	71.4*	106.4
CC1CCCCN1CCNC(=O)c1cc2c(-c3ccccc3F)nn(C)c2s1 (stereo not drawn)	-19.6	-3.1	8.9*	-2.3	95.0
Cc1ccccc1NC(=O)c1sc2nc3c(c(-c4ccco4)c2c1N)CCC3	-13.7	-2.2	1.4	75.7*	107.2
Cc1ccc(C2NC(=O)c3c(sc(C)c3C)N2)c(O)c1 (stereo not drawn)	5.2	-0.1	-1.9	104.3*	95.6
CCOC(=O)C(Sc1ncnc2c1sc1nc(N3CCOCC3)c3c(c12)CCCC3)c1ccccc1 (stereo not drawn)	.	6.2*	-6.2	-96.3	.
O=C(CNC(=O)c1sc2ccccc2c1Cl)NCc1ccc(F)cc1	8.0	.	.	.	103.9
CC(NC(=O)c1ccc(S(=O)(=O)Nc2ccccc2Cl)cc1)c1ccncc1 (stereo not drawn)	-5.5	.	.	.	104.0
CC(c1ccccc1)C1CC(=O)N(c2cc(Cl)ccn2)C1=O (stereo not drawn)	-15.0	14.7*	-0.2	-8.5	95.9
O=S1(=O)N=C(SCCO)c2ccccc21	3.3	-2.4	-0.2	92.2*	109.0
CCOC(=O)C1CC(c2ccc(Cl)cc2)=NNC1=O (stereo not drawn)	-8.3	-2.9	-1.9	61.2*	103.0
COc1ccc(C2=COc3ccccc3C(=O)N2)cc1	-11.1	0.3	-1.0	26.5	97.8
CCOC(=O)/C=C(\C)Sc1cc(=O)oc2ccccc12	49.1*	-3.3	1.6	-3.3	89.5
SMILES	PvdQ inh	IMP-1 inhibitor	VIM-2 inhibitor	PHOSPHO1 inh	CR mimetic SO
CN1CCN(S(=O)(=O)c2cccc(C(=O)Nc3sc4c(c3C(N)=O)CCCC4)c2)CC1	-9.3	-1.5	-4.4	70.2*	102.7
CCn1c(=O)c2cc(C(=O)N3CCN(C(=O)c4ccco4)CC3)sc2c2ccccc21	.	-0.8	7.1	-0.2	.
O=C(Nc1nnc(CSCc2ccccc2F)s1)c1cccc([N+](=O)[O-])c1	-0.6	-0.5	4.9	-23.5	105.2
CN(C)C(=O)c1cc(C(=O)c2ccc(Cl)cc2Cl)c[nH]1	-10.5	-0.7	-2.3	-7.4	101.6
COc1ccc(-c2nc3ccccc3[nH]2)cc1	18.4	-1.2	-2.6	-0.3	92.1
CC(NC(=O)Cc1ccsc1)c1ccc(Cl)cc1Cl (stereo not drawn)	-3.2	-2.7	-2.9	27.9	103.2
CCOc1cc(CNc2ccccc2SC)ccc1O	.	-2.1	-1.7	-35.8	106.3

Assay outcomes as filed in PubChem.
